Reference: ChEMBL document CHEMBL1773065, “Impact of the nature of the substituent at the 3-position of 4H-1,2,4-benzothiadiazine 1,1-dioxides on their opening activity toward ATP-sensitive potassium channels” (J Med Chem, 2011)
Active and inactive are the calls of the source. The calls are words filed in the database; no cut-off is given here.

How the values were obtained:
Rattus norvegicus [1] = species on record: Rattus norvegicus; assay: Activation of ATP-sensitive potassium channel in glucose and extracellular calcium evoked rat pancreatic islets assessed as reduction in 45Calcium outflow at 50 uM
[2] = Inhibition of glucose induced insulin secretion from rat Pancreatic islet assessed as percentage of residual insulin release at 10 uM; type: functional
Procedure, shortened: (§1)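 Isolated rat pancreatic islets incubated with 16.7 mM glucose and drug at 0.1–50 μM. Result is insulin release as a percentage of residual release, mean ± SEM (n).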

[3] = Inhibition of glucose induced insulin secretion from rat Pancreatic islet assessed as percentage of residual insulin release at 50 uM; type: functional; procedure, shortened: as §1
Rattus norvegicus [4] = species on record: Rattus norvegicus; assay: Activation of ATP-sensitive potassium channel in extracellular calcium deprived and glucose evoked rat pancreatic islets assessed as reduction in 45Calcium outflow at 50 uM
Rattus norvegicus [5] = species on record: Rattus norvegicus; assay: Activation of ATP-sensitive potassium channel in glucose and extracellular calcium evoked rat pancreatic islets assessed as decrease in insulin output at 50 uM; conditions: TDE = time-dependent effect
[6] = Myorelaxant effect in KCl-induced precontracted rat aorta ring VSMC; type: functional, tissue-based
Procedure, shortened: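 Rat aortic rings precontracted with 30 mM KCl. EC50 is the drug concentration giving 50% relaxation, mean ± SEM (n).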

[7] = Myorelaxant effect in Wistar rat uterus smooth muscle assessed as inhibition of contractions induced by continuous superfusion of oxytocin in absence ATP-sensitive potassium channel blocker glibenclamide; type: functional
Procedure, shortened: (§2)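 Rat uterus continuously superfused with 50 mU/L oxytocin. Mean of three contraction AUCs set as 100%, then drug added at increasing concentrations, with no glibenclamide or with 1 or 10 μM glibenclamide present continuously. EC50 is the concentration giving 50% residual contraction, mean ± SEM (n).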

Rattus norvegicus [8] = species on record: Rattus norvegicus; assay: Activation of ATP-sensitive potassium channel in rat pancreatic islets assessed as decrease in insulinotropic glucose concentration-mediated cytosolic calcium level by fluorimetry
[9] = Dissociation constant, pKa of the compound; type: physicochemical
Procedure, shortened: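 pKa determined by UV spectrophotometry at 25 °C. Spectra recorded in aqueous buffers from pH 5 to 12.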

[10] = Inhibition of glucose induced insulin secretion from rat Pancreatic islet assessed as percentage of residual insulin release; type: functional; procedure, shortened: as §1
[11] = Myorelaxant effect in Wistar rat uterus smooth muscle assessed as inhibition of contractions induced by bolus of oxytocin injected in superfusion system at 50 uM; type: functional; parameters: scale not given: the % may be the effect or the level left
Procedure, shortened: (§3)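 Uteri from fed Wistar rats (150–200 g) given diethylstilboestrol dipropionate i.m. the day before. Tissue superfused; after 30 min stabilization, 20 mU oxytocin boluses given every 10 min until contractions (AUC) were constant. Three or more boluses per drug concentration (10, 50, 100 μM). Mean AUC expressed as percentage of the drug-free response.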

Rattus norvegicus [12] = species on record: Rattus norvegicus; assay: Activation of ATP-sensitive potassium channel in glucose and extracellular calcium evoked rat pancreatic islets assessed as increased 86Rb outflow at 10 uM by radioisotopic and fluorimetric method in presence of 10 uM ATP-sensitive potassium channel blocker glibenclamide
Procedure, shortened: (§4)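 Prelabeled, perifused rat pancreatic islets in 5.6 mM glucose with extracellular Ca2+. Drug given at 10 or 50 μM with 10 μM glibenclamide present continuously in the medium. Read-out is 86Rb outflow rate. Six individual experiments.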

Rattus norvegicus [13] = species on record: Rattus norvegicus; assay: Activation of ATP-sensitive potassium channel in glucose and extracellular calcium evoked rat pancreatic islets assessed as reduced 45Calcium outflow at 50 uM in presence of extracellular potassium ion; parameters: scale not given: the % may be the effect or the level left
Procedure, shortened: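 Prelabeled, perifused rat pancreatic islets exposed throughout to 2.8 mM glucose and extracellular Ca2+. Extracellular K+ raised suddenly from 5 to 50 mM, with or without 50 μM drug in the basal medium. Read-out is the magnitude of the increase in 45Ca outflow, in %/min.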

[14] = Myorelaxant effect in Wistar rat uterus smooth muscle assessed as inhibition of contractions induced by bolus of oxytocin injected in superfusion system at 10 uM; type: functional; parameters: scale not given: the % may be the effect or the level left; procedure, shortened: as §3
Rattus norvegicus [15] = species on record: Rattus norvegicus; assay: Activation of ATP-sensitive potassium channel in glucose and extracellular calcium evoked rat pancreatic islets assessed as increase in 86Rb outflow measured per min
Procedure, shortened: (§5)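 Prelabeled rat pancreatic islets, perifused throughout with 5.6 mM glucose and extracellular Ca2+. Drug added at 10 or 50 μM, then withdrawn. Read-out is the increase in 86Rb outflow rate, in %/min. Six individual experiments.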

Rattus norvegicus [16] = species on record: Rattus norvegicus; assay: Activation of ATP-sensitive potassium channel in glucose and extracellular calcium evoked rat pancreatic islets assessed as increase in 86Rb outflow measured per min at 50 uM; procedure, shortened: as §5
[17] = Myorelaxant effect in Wistar rat uterus smooth muscle assessed as inhibition of contractions induced by bolus of oxytocin injected in superfusion system at 100 uM; type: functional; parameters: scale not given: the % may be the effect or the level left; procedure, shortened: as §3
Rattus norvegicus [18] = species on record: Rattus norvegicus; assay: Activation of ATP-sensitive potassium channel in glucose and extracellular calcium evoked rat pancreatic islets assessed as increased 86Rb outflow at 50 uM by radioisotopic and fluorimetric method in presence of 10 uM ATP-sensitive potassium channel blocker glibenclamide; procedure, shortened: as §4
Rattus norvegicus [19] = species on record: Rattus norvegicus; assay: Activation of ATP-sensitive potassium channel in glucose and extracellular calcium evoked rat pancreatic islets assessed as increase in 86Rb outflow measured per min at 10 uM; procedure, shortened: as §5
[20] = Inhibition of glucose induced insulin secretion from rat Pancreatic islet assessed as percentage of residual insulin release at 1 uM; type: functional; procedure, shortened: as §1
Rattus norvegicus [21] = species on record: Rattus norvegicus; assay: Activation of ATP-sensitive potassium channel in rat aorta rings assessed as increased 86Rb outflow at 100 uM in absence of ATP-sensitive potassium channel blocker glibenclamide; type: tissue-based
Procedure, shortened: (§6)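 Prelabeled rat aortic rings perifused throughout with or without 10 μM glibenclamide. Drug applied at 100 μM. Read-out is 86Rb outflow. Four to five individual experiments.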

Rattus norvegicus [22] = species on record: Rattus norvegicus; assay: Activation of ATP-sensitive potassium channel in rat aorta rings assessed as increased 86Rb outflow at 100 uM in presence of 10 uM ATP-sensitive potassium channel blocker glibenclamide; type: tissue-based; procedure, shortened: as §6
[23] = Myorelaxant effect in Wistar rat uterus smooth muscle assessed as inhibition of contractions induced by continuous superfusion of oxytocin in presence of 1 uM ATP-sensitive potassium channel blocker glibenclamide; type: functional; procedure, shortened: as §2
[24] = Myorelaxant effect in Wistar rat uterus smooth muscle assessed as inhibition of contractions induced by continuous superfusion of oxytocin in presence of 10 uM ATP-sensitive potassium channel blocker glibenclamide; type: functional; procedure, shortened: as §2
[25] = Inhibition of glucose induced insulin secretion from rat Pancreatic islet assessed as percentage of residual insulin release at 0.1 uM; type: functional
Procedure, shortened: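 Isolated rat pancreatic islets incubated with test drug in the presence of 16.7 mM glucose. Insulin release was measured and expressed as percentage of residual insulin release, given as mean ± SEM with number of determinations (n).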

## COc1ccc2c(c1)S(=O)(=O)NC(NC(C)C)=N2
Rattus norvegicus [1]
  Activity: Active
[2]
  Activity: 8.5%
[3]
  Activity: 4.4%
Rattus norvegicus [4]
  Activity: inactive
Rattus norvegicus [5]
  Activity: tde

## CC(C)SC1=NS(=O)(=O)c2cc(Cl)c(Cl)cc2N1
[2]
  Activity: 70%
[3]
  Activity: 12.9%

## CC(C)CSC1=NS(=O)(=O)c2cc(Cl)ccc2N1
[6]
  EC50: 6.2 µM
[7]
  EC50: 13.5 µM

## CC(C)CC1=NS(=O)(=O)c2cc(F)ccc2N1
[2]
  Activity: 75.3%

## CC(C)SC1=NS(=O)(=O)c2ccc(Cl)cc2N1
[2]
  Activity: 80.2%
[3]
  Activity: 44%

## CC(C)OC1=NS(=O)(=O)c2cc(Cl)ccc2N1
Rattus norvegicus [8]
  Activity: Active
Rattus norvegicus [1]
  Activity: Active
[6]
  EC50: 22.7 µM
[2]
  Activity: 77.3%
[3]
  Activity: 17.5%
[9]
  pKa: 8
[10]
  IC50: 19.1 µM
[11]
  Activity: 85.8%
Rattus norvegicus [12]
  Activity: inactive
Rattus norvegicus [4]
  Activity: inactive
Rattus norvegicus [5]
  Activity: tde
Rattus norvegicus [13]
  Activity: 1.12%
[14]
  Activity: 88%
Rattus norvegicus [15]
  Activity: Dose-dependent effect
Rattus norvegicus [16]
  Activity: 1.32%
[17]
  Activity: 68.7%
Rattus norvegicus [18]
  Activity: inactive
Rattus norvegicus [19]
  Activity: 0.23%

## CC(C)NC1=NS(=O)(=O)c2ccccc2N1
[2]
  Activity: 34.9%
[20]
  Activity: 73.7%

## CC(C)NC1=NS(=O)(=O)c2cc(F)ccc2N1
[2]
  Activity: 3.7%
[3]
  Activity: 3.3%

## Cc1ccc2c(c1)S(=O)(=O)N=C(NC(C)C)N2
[2]
  Activity: 8.5%
[3]
  Activity: 3.5%
[20]
  Activity: 71.3%

## Cc1ccc2c(c1)S(=O)(=O)N=C(SC(C)C)N2
[2]
  Activity: 77%

## CC(C)CC1=NS(=O)(=O)c2ccccc2N1
[2]
  Activity: 85.2%

## CC(C)CC1=NS(=O)(=O)c2cc(Cl)ccc2N1
Rattus norvegicus [21]
  Activity: Active
[6]
  EC50: 5.8 µM
[2]
  Activity: 43.2%
[3]
  Activity: 21%
[9]
  pKa: 8.52
[10]
  IC50: 5.8 µM
[11]
  Activity: 64.7%
[14]
  Activity: 73.9%
Rattus norvegicus [22]
  Activity: inactive
[17]
  Activity: 55%

## CC(C)NC1=NS(=O)(=O)c2cc(Cl)ccc2N1
[10]
  IC50: 0.55 µM
[11]
  Activity: 95%
[14]
  Activity: 94.4%
[17]
  Activity: 75.6%

## COc1ccc2c(c1)S(=O)(=O)N=C(OC(C)C)N2
[2]
  Activity: 80.8%

## CC(C)SC1=NS(=O)(=O)c2ccc(Br)cc2N1
[2]
  Activity: 87%
[3]
  Activity: 33.8%

## O=S1(=O)N=C(SCc2ccccc2)Nc2ccc(Cl)cc21
[6]
  EC50: 5.4 µM
[7]
  EC50: 11.7 µM

## CC(N/C(=N\C#N)Nc1ccncc1)C(C)(C)C (racemic) [PINACIDIL ANHYDROUS]
[23]
  EC50: 8.1 µM
[24]
  EC50: 28.3 µM
[6]
  EC50: 0.62 µM
[10]
  IC50: 202 µM
[11]
  Activity: 42.7%
[14]
  Activity: 44.9%
[7]
  EC50: 1.3 µM
[17]
  Activity: 38.1%

## CC(C)SC1=NS(=O)(=O)c2ccccc2N1
[2]
  Activity: 93.9%

## CC(C)SC1=NS(=O)(=O)c2cc(F)ccc2N1
[2]
  Activity: 88.7%
[3]
  Activity: 55.1%

## CC(C)OC1=NS(=O)(=O)c2ccccc2N1
[2]
  Activity: 90.4%

## CC(C)[S+]([O-])C1=NS(=O)(=O)c2cc(Cl)ccc2N1 (stereo not given)
[2]
  Activity: 92.3%
[3]
  Activity: 89.8%

## Cc1ccc2c(c1)S(=O)(=O)N=C(OC(C)C)N2
[2]
  Activity: 79.5%

## CC(C)OC1=NS(=O)(=O)c2cc(F)ccc2N1
[2]
  Activity: 87.5%
[3]
  Activity: 44.1%

## CC(C)OC1=NS(=O)(=O)c2cc(Br)ccc2N1
[2]
  Activity: 62.5%

## CC(C)NC1=NS(=O)(=O)c2ccc(Cl)cc2N1
[2]
  Activity: 7.5%
[3]
  Activity: 6.4%
[25]
  Activity: 76.7%

## CC(C)SC1=NS(=O)(=O)c2cc(Cl)ccc2N1
[6]
  EC50: 23 µM
[2]
  Activity: 104%
[3]
  Activity: 51.3%
[9]
  pKa: 7.01
[10]
  IC50: 50 µM
[11]
  Activity: 54.7%
[14]
  Activity: 98.8%
[7]
  EC50: > 30 µM
[17]
  Activity: 2.3%

## CC(SC1=NS(=O)(=O)c2cc(Cl)ccc2N1)c1ccccc1 (racemic)
[23]
  EC50: 6.8 µM
[24]
  EC50: 24.2 µM
[6]
  EC50: 5.4 µM
[7]
  EC50: 4.4 µM

## CC1=Nc2ccc(Cl)cc2S(=O)(=O)N1 [DIAZOXIDE]
[10]
  IC50: 18.4 µM
[11]
  Activity: 76.3%
[14]
  Activity: 93.8%
[7]
  EC50: > 30 µM
[17]
  Activity: 67.7%

## CC(C)OC1=NS(=O)(=O)c2cc(Cl)c(Cl)cc2N1
[2]
  Activity: 73.7%

## CC(C)CC1=NS(=O)(=O)c2cc(Br)ccc2N1
[2]
  Activity: 61.8%
[20]
  Activity: 85.8%

## CC(C)NC1=NS(=O)(=O)c2cc(Br)ccc2N1
[2]
  Activity: 8.1%
[3]
  Activity: 6.7%
[25]
  Activity: 91%

## CC(C)SC1=NS(=O)(=O)c2cc(Br)ccc2N1
[2]
  Activity: 90.3%
[3]
  Activity: 47.3%
